According to ChEMBL document CHEMBL4387704, “Design, synthesis and biological evaluation of novel isoindolinone derivatives as potent histone deacetylase inhibitors” (Eur J Med Chem, 2019):
The source made the active and inactive calls. The rule behind the calls is not given here.

Columns and labels:
[1] = molecular target: Histone deacetylase 1 (Homo sapiens, UniProt Q13547); experiment: Inhibition of HDAC1 (unknown origin) using Fluor de Lys substrate by fluorescence assay relative to control
Chain of Histone deacetylase 1 (Q13547 whole entry): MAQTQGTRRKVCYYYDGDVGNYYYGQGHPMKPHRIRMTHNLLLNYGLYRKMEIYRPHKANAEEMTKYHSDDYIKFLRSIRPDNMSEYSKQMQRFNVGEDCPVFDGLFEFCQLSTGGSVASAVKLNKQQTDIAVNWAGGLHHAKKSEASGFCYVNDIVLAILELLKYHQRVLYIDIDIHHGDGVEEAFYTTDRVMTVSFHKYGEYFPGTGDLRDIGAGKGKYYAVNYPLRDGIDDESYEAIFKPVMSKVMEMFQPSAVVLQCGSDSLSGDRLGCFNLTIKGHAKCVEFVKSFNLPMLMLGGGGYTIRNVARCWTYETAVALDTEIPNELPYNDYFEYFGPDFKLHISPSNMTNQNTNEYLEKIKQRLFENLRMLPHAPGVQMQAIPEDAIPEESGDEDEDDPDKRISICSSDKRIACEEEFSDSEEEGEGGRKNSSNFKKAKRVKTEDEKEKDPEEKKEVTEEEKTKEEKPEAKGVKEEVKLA

[2] = test system: K562; experiment: Antiproliferative activity against human K562 assessed as reduction in cell viability measured after 72 hrs using alamar blue based fluorescence method; assay type: functional; conditions: K562, 72 h
Summary of the method: (§1)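 Leukemia lines grown in IMDM with penicillin/streptomycin, HL-60 with 20% FBS and K562 with 10% FBS, at 37 °C, 5% CO2. Cells in 96-well plates exposed to drug for 72 h. Alamar blue (1 mM solution) added for 5–6 h, fluorescence read at 530/590 nm.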

[3] = test system: HL-60; experiment: Antiproliferative activity against human HL60 assessed as reduction in cell viability measured after 72 hrs using alamar blue based fluorescence method; assay type: functional; conditions: HL-60, 72 h; summary of the method: as §1
[4] = test system: HCT-116; experiment: Antiproliferative activity against human HCT116 assessed as reduction in cell viability measured after 72 hrs using alamar blue based fluorescence method; assay type: functional; conditions: HCT-116, 72 h
Summary of the method: (§2)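 HCT116 and MCF-7 grown in McCoy's 5A with 10% FBS and penicillin/streptomycin at 37 °C, 5% CO2. Cells plated in 96-well format and exposed to drug for 72 h. Alamar blue (1 mM solution) added, incubated 5–6 h, fluorescence read at 530/590 nm.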

[5] = test system: MCF7; experiment: Antiproliferative activity against human MCF7 assessed as reduction in cell viability measured after 72 hrs using alamar blue based fluorescence method; assay type: functional; conditions: MCF7, 72 h; summary of the method: as §2
[6] = molecular target: Polyamine deacetylase HDAC10 (Homo sapiens, UniProt Q969S8); experiment: Inhibition of HDAC10 (unknown origin) using Fluor de Lys substrate by fluorescence assay relative to control
Chain of Polyamine deacetylase HDAC10 (Q969S8 whole entry, canonical isoform): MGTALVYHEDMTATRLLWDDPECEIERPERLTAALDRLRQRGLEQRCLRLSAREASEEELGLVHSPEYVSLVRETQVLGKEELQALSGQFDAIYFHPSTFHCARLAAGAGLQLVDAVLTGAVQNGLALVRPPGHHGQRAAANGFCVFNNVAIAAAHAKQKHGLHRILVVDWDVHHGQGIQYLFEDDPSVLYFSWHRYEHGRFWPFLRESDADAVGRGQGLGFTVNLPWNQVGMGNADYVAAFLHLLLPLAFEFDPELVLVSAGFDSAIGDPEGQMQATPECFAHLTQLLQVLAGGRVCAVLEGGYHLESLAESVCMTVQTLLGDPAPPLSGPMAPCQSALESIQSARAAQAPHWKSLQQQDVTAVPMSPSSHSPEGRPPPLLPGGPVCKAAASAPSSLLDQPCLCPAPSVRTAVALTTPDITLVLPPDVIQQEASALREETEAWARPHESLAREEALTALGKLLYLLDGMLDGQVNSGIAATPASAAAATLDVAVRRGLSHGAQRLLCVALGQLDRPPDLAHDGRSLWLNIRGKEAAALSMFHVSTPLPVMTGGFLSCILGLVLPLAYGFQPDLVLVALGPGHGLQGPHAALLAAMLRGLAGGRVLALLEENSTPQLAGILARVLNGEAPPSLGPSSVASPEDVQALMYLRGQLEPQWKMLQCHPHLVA
Summary of the method: (§3)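 Recombinant HDAC isoform assays run by a contract lab. Compounds in DMSO, 10-dose IC50 mode, 3-fold serial dilution from 50 μM. Duplicate runs; IC50 from curve fitting.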

[7] = molecular target: Histone deacetylase 7 (Homo sapiens) (UniProt Q8WUI4); experiment: Inhibition of HDAC7 (unknown origin) using Fluor de Lys substrate by fluorescence assay relative to control; summary of the method: as §3
[8] = molecular target: Histone deacetylase 11 (Homo sapiens, UniProt Q96DB2); experiment: Inhibition of HDAC11 (unknown origin) using Fluor de Lys substrate by fluorescence assay relative to control; summary of the method: as §3
Chain of Histone deacetylase 11 (Q96DB2 whole entry): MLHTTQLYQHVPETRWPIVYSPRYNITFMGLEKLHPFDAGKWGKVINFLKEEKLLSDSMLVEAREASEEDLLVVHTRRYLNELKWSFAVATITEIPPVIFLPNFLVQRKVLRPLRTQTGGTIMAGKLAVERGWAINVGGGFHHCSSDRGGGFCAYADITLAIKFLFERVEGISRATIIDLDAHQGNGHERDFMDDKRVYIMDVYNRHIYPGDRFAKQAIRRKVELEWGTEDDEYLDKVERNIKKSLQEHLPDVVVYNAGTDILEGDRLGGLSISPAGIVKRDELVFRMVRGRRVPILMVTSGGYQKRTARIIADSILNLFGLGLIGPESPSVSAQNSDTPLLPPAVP

[9] = Metabolic stability in human liver microsomes assessed as internal clearance at 1 uM preincubated for 10 mins followed by NADPH addition measured upto 60 mins by LC-MS/MS analysis; assay type: ADME, Microsome; conditions: read-out: CLH
Summary of the method: (§4)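 Liver microsomes from male SD rat, dog or human at 0.5 mg/mL in 100 mM potassium phosphate pH 7.4 with 1 μM compound. Prewarmed 37 °C 10 min, started with 1 mM NADPH. Stopped at 0, 5, 10, 20, 40, 60 min with cold methanol containing glibenclamide internal standard; supernatant by LC–MS/MS; T1/2 and CLint derived.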

[10] = Metabolic stability in human liver microsomes assessed as half life at 1 uM preincubated for 10 mins followed by NADPH addition measured upto 60 mins by LC-MS/MS analysis; assay type: ADME, Microsome; summary of the method: as §4
[11] = molecular target: Histone deacetylase 9 (Homo sapiens) (UniProt Q9UKV0); experiment: Inhibition of HDAC9 (unknown origin) using Fluor de Lys substrate by fluorescence assay relative to control; summary of the method: as §3
Chain of Histone deacetylase 9 (Homo sapiens) (Q9UKV0 whole entry): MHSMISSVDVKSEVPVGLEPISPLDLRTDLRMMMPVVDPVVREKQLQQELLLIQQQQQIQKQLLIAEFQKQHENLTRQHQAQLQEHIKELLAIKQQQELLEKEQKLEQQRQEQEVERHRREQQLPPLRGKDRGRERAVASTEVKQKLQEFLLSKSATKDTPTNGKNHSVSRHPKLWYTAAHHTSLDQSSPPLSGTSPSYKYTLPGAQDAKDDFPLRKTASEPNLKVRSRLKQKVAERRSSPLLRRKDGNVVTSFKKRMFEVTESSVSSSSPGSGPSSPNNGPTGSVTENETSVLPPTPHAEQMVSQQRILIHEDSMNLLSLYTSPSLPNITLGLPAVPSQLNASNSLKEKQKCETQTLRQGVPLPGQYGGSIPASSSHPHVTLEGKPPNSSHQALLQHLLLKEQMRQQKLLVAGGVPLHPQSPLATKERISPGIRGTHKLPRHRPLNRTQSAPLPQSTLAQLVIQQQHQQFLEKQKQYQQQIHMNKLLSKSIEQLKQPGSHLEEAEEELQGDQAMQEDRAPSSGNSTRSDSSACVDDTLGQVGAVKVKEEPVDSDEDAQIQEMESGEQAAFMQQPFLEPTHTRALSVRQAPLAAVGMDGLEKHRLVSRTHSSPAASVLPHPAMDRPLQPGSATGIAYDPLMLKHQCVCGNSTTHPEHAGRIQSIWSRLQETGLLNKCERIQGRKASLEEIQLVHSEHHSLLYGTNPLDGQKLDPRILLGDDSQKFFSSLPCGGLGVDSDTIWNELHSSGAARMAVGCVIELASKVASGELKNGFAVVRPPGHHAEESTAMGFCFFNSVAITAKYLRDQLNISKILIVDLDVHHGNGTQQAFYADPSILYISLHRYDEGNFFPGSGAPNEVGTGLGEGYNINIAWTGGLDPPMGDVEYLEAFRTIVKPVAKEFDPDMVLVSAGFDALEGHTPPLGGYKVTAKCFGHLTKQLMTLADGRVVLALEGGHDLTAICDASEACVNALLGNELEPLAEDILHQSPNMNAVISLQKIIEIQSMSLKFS

[12] = Metabolic stability in dog liver microsomes assessed as half life at 1 uM preincubated for 10 mins followed by NADPH addition measured upto 60 mins by LC-MS/MS analysis; assay type: ADME, Canis lupus familiaris, Microsome; summary of the method: as §4
[13] = molecular target: Histone deacetylase 5 (Homo sapiens) (UniProt Q9UQL6); experiment: Inhibition of HDAC5 (unknown origin) using Fluor de Lys substrate by fluorescence assay relative to control; summary of the method: as §3
Chain of Histone deacetylase 5 (Homo sapiens) (Q9UQL6 whole entry): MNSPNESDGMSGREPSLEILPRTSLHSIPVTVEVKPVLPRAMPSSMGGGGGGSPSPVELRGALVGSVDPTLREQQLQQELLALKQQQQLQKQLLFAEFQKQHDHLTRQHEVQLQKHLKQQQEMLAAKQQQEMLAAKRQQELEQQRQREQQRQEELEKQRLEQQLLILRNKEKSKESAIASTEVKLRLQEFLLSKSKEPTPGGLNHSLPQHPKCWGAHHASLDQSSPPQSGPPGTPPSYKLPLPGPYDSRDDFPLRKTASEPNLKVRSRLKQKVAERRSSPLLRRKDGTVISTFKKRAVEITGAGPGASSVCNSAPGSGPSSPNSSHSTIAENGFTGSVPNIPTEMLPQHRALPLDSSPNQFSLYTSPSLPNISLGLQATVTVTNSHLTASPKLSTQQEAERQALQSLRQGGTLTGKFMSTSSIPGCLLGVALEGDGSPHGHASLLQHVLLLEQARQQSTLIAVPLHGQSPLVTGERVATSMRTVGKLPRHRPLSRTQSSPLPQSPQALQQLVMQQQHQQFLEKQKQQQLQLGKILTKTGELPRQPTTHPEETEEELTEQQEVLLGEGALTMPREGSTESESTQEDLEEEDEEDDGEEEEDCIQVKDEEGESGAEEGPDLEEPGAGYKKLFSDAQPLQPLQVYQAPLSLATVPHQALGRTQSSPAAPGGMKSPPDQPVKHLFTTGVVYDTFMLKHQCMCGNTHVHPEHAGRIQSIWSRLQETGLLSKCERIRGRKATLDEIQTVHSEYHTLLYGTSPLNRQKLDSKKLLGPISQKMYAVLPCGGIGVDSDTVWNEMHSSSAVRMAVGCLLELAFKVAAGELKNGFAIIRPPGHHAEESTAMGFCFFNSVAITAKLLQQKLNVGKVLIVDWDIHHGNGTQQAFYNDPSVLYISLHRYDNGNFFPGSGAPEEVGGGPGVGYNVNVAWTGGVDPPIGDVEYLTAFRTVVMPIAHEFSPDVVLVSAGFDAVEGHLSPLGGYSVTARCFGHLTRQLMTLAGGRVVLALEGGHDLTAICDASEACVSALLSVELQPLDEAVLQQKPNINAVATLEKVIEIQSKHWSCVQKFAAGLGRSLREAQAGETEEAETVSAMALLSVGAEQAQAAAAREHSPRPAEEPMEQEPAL

[14] = Metabolic stability in rat liver microsomes assessed as half life at 1 uM preincubated for 10 mins followed by NADPH addition measured upto 60 mins by LC-MS/MS analysis; assay type: ADME, Microsome; summary of the method: as §4
[15] = Metabolic stability in rat liver microsomes assessed as internal clearance at 1 uM preincubated for 10 mins followed by NADPH addition measured upto 60 mins by LC-MS/MS analysis; assay type: ADME, Microsome; conditions: read-out: CLH; summary of the method: as §4
[16] = molecular target: Protein deacetylase HDAC6 (Homo sapiens) (UniProt Q9UBN7); experiment: Inhibition of HDAC6 (unknown origin) using Fluor de Lys substrate by fluorescence assay relative to control; summary of the method: as §3
Chain of Protein deacetylase HDAC6 (Homo sapiens) (Q9UBN7 whole entry): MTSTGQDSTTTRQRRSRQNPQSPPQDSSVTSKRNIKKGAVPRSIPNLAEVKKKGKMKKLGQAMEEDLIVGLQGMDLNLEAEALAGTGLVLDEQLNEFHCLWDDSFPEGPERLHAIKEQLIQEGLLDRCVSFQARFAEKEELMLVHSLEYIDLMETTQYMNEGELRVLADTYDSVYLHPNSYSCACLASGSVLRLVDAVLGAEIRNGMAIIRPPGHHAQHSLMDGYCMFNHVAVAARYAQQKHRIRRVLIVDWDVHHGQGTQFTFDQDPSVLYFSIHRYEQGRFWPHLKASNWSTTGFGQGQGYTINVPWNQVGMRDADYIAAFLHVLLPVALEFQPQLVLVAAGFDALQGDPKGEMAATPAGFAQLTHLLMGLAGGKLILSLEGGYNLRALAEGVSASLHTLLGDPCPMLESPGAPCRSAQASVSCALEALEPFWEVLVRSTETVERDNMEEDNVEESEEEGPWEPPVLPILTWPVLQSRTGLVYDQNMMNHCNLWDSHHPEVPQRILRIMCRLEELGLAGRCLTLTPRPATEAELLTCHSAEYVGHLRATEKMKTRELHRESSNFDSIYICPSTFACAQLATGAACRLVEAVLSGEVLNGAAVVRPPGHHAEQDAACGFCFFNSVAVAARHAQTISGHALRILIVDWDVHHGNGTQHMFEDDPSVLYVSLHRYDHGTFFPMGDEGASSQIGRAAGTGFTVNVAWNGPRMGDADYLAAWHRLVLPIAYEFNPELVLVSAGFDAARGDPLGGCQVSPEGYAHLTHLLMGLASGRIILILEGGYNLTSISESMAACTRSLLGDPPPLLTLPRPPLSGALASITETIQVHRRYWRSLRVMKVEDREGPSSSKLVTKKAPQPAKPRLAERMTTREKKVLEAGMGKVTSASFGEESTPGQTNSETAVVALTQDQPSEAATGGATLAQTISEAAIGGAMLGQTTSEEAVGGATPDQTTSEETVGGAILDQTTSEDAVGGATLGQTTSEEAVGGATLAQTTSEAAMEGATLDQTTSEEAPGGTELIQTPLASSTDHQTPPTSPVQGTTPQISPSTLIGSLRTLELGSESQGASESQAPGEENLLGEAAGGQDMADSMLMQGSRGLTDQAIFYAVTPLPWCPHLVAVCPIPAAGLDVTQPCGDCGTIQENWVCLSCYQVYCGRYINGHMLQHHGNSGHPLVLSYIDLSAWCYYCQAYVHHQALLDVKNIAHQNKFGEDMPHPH

[17] = molecular target: Histone deacetylase 4 (Homo sapiens) (UniProt P56524); experiment: Inhibition of HDAC4 (unknown origin) using Fluor de Lys substrate by fluorescence assay relative to control; summary of the method: as §3
[18] = Metabolic stability in dog liver microsomes assessed as internal clearance at 1 uM preincubated for 10 mins followed by NADPH addition measured upto 60 mins by LC-MS/MS analysis; assay type: ADME, Canis lupus familiaris, Microsome; conditions: read-out: CLH; summary of the method: as §4

Cc1ccc(NC(=O)c2ccc(CNC(=O)/C=C3\NC(=O)c4ccccc43)cc2)c(N)c1
IC50 ([1]; read-out: IC50): 5720 nM

Nc1cc(F)ccc1NC(=O)c1ccc(CNC(=O)/C=C2\NC(=O)c3ccc(C(F)(F)F)cc32)cc1
IC50 ([1]; read-out: IC50): 491 nM

Nc1cc(F)ccc1NC(=O)c1ccc(CNC(=O)/C=C2\NC(=O)c3cccnc32)cc1
IC50 [1]: Not Active

Nc1ccccc1NC(=O)CCCCCCNC(=O)/C=C1\NC(=O)c2ccccc21
IC50 ([1]; read-out: IC50): 320 nM

Nc1ccccc1NC(=O)CCCCCNC(=O)/C=C1\NC(=O)c2ccccc21
IC50 ([1]; read-out: IC50): 872 nM

Nc1ccccc1NC(=O)c1ccc(CNC(=O)/C=C2\NC(=O)c3ncccc32)cc1
IC50 ([1]; read-out: IC50): 758 nM

Nc1cc(F)ccc1NC(=O)c1ccc(CNC(=O)/C=C2\NC(=O)c3cc(Cl)c(Cl)cc32)cc1
IC50 ([1]; read-out: IC50): 489 nM

Nc1cc(F)ccc1NC(=O)c1ccc(CNC(=O)/C=C2\NC(=O)c3ccc(F)cc32)cc1
IC50 ([1]; read-out: IC50): 167 nM

O=C(/C=C1\NC(=O)c2ccccc21)NCCCCCC(=O)NO
IC50 ([1]; read-out: IC50): 57.9 nM

Nc1cc(Cl)ccc1NC(=O)c1ccc(CNC(=O)/C=C2\NC(=O)c3ccccc32)cc1
IC50 ([1]; read-out: IC50): 466 nM

Nc1ccc(F)cc1NC(=O)c1ccc(CNC(=O)/C=C2\NC(=O)c3ccccc32)cc1
IC50 ([1]; read-out: IC50): 70.3 nM

Nc1cc(F)ccc1NC(=O)CCCCCCNC(=O)/C=C1\NC(=O)c2ccccc21
IC50 ([1]; read-out: IC50): 1600 nM

Nc1ccccc1NC(=O)c1ccc(CNC(=O)/C=C2\NC(=O)c3ccccc32)cc1
IC50 [2]: 286 nM | IC50 [3]: 450 nM | IC50 [4]: 483 nM | IC50 [5]: 20100 nM | IC50 ([1]; read-out: IC50): 65.6 nM

Nc1cc(F)ccc1NC(=O)c1ccc(CNC(=O)/C=C/c2cccnc2)cc1 [TUCIDINOSTAT]
IC50 [6]: 235 nM | IC50 [2]: 747 nM | inhibition [7]: inactive | IC50 [3]: 1970 nM | IC50 [8]: 760 nM | microsomal CLint at 1 µM [9]: 4.98 µL/min/mg | half-life at 1 µM [10]: 4.6 h | IC50 [4]: 1090 nM | IC50 [5]: 29100 nM | inhibition [11]: inactive | half-life at 1 µM [12]: 5.03 h | inhibition [13]: inactive | half-life at 1 µM [14]: 3.17 h | microsomal CLint at 1 µM [15]: 10.3 µL/min/mg | inhibition [16]: inactive | inhibition [17]: inactive | microsomal CLint at 1 µM [18]: 5.76 µL/min/mg

COc1ccc2c(c1)/C(=C/C(=O)NCc1ccc(C(=O)Nc3ccc(F)cc3N)cc1)NC2=O
IC50 ([1]; read-out: IC50): 96.8 nM

Nc1cc(F)ccc1NC(=O)c1ccc(CNC(=O)/C=C2\NC(=O)c3ncccc32)cc1
IC50 ([1]; read-out: IC50): 8360 nM

Nc1cc(F)ccc1NC(=O)CCCCCNC(=O)/C=C1\NC(=O)c2ccccc21
IC50 ([1]; read-out: IC50): 6420 nM
